A short description of assay [1]: inhibitors of TNFa-induced NFkB p65 translocation, primary screen, imaging, HUVEC, MLSMR starter and 10KST1 sets (AID 438;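 active = inhibition above 20% together with a positive visual image hit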;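 also: compound added about 3h40 before a 20 min TNFalpha stimulation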;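 as to inhibition: signal is the nuclear over cytoplasmic p65 intensity ratio per well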). The note with it: HUVEC TNFa-induced p65 nuclear translocation; cell count: measured here: nuclei count (cytotoxicity indicator), at 2.08 µM; inhibition: at 2 µM, stronger effect = higher value, 0% TNFa-plus-vehicle, 100% no-TNFa wells.
A short description of assay [2]: endothelial E-selectin expression blockers – imaging, HUVEC, immunofluorescence, MLSMR starter and 10KST1 sets, primary screen (AID 487;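 active = visually confirmed hit in the image check and inhibition above 20%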;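 as to inhibition: signal is fraction of cell area covered by stained E-selectin grains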;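 as to nuclei count: 100% = median nuclei count of all wells on the same plate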). The note with it: HUVEC TNFalpha-induced E-selectin immunofluorescence imaging, at 2 µM; inhibition: stronger effect = higher value; nuclei count: measured here: cell number, toxicity.
The nature of assay [3]: Primary imaging screen for DUSP6 inhibitors that restore phospho-Erk in transfected HeLa cells, chemical complementation (AID 609;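 active = compounds giving at least 50% inhibition in the cell-based MKP-3 phosphatase rescue imaging test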;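 as to inhibition: phospho-Erk level distribution per well compared with pooled transfected vehicle control wells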). The note with it: HeLa MKP-3 transfected, phospho-Erk imaging KS statistic, at 10 µM, cells stimulated with TPA for 15 min.
Assay [4] deals with Dual specificity protein phosphatase 6 (Homo sapiens) (UniProt Q16828). The assay is described as above. Particulars: HeLa MKP-3 transfected, phospho-Erk imaging KS statistic; at 10 µM; stronger effect = higher value; cells stimulated with TPA for 15 min.
The target in assay [5] is Voltage-gated potassium channel subunit beta-2 (Rattus norvegicus) (UniProt P62483). Description: inhibitors of rat Kvbeta2 reductase activity – biochemical, NADPH fluorescence, primary screen (AID 622).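 Also: slope of raw intensity against log time taken from 70 to 1610 s.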 The note with it: recombinant KvBeta, 4-cyanobenzaldehyde reduction, at 10 µM, stronger effect = higher value.
Assay [6] shares this target. Description: enhancers of rat Kvbeta2 NADPH turnover – biochemical, NADPH fluorescence, primary screen (AID 623;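 active = NADPH fluorescence slope more negative than the mean of all samples by about 3 SD, 99.7% confidence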;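 also: fluorescence intensity change per second fitted from 20 to 320 s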). Particulars: Recombinant KvBeta, NADPH fluorescence decrease slope, 10 min; at 10 µM; stronger effect = lower value.
Assay [7] has as its target Alpha-2C adrenergic receptor (Homo sapiens) (UniProt P18825). The assay is described as follows: compounds altering alpha2C-coupled GIRK flux – cell-based, HEK293 alpha2C/GIRK1/2, thallium flux, primary screen (AID 624;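 active = fluorescence slope after compound addition differing from the mean of all screened samples at 99.7% confidence, in either direction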;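 also: slope of fluorescence ratio to pre-addition baseline per second over 15 to 24 s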). The note with it: thallium flux BTC fluorescence, at 10 µM, actives lie on both sides.
The nature of assay [8]: inhibitors of larval lipid processing in zebrafish, primary screen, whole organism, PED6 fluorescence, gall bladder and intestine (AID 686;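 active = a full or partial loss of lipid-probe fluorescence in the fish gall bladder, intestine or both, judged by eye; inactive = no fluorescence loss, or compound toxic to the fish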;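 also: larvae 5 to 7 days old with five fish per well; signal comes from phospholipase A2 cleavage of quenched PED6 carried via bile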). Particulars: Zebrafish larvae PED6 lipid processing, fluorescence scoring; screened at 20 µM (by protocol). The essentials: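 system = live zebrafish larvae aged 5-7 days, whole organism | probe or stimulus = ingested quenched lipid PED6 at 100 nM | doses = 20 µM single dose | timing = overnight exposure | detection = fluorescence microscopy with visual scoring of gall bladder and intestine | read-out = visual per-well fluorescence inhibition score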

Assay [9] can be described thus: loss of swimming-algae plug formation – whole organism, Chlamydomonas reinhardtii, WT vs cilia-less mutant, absorbance, 96-well, primary screen (AID 463189;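 active = inhibition at or above 50% relative to wild type and mutant plate controls; inactive = inhibition below 50%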;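 also: 0% = wild type cc124 cells in DMSO and 100% = ciliumless bld1 mutant cells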). The note with it: Chlamydomonas reinhardtii gravitaxis, OD600 absorbance, 2 days; at 10 µM; stronger effect = higher value.
Setting [10] is: measured here: cell density z-score.
[11] abbreviates: measured here: nuclear c-Myc green intensity z-score.
Setting [12] is: measured here: nuclear pErk red intensity z-score, stronger effect = higher value.

SMILES strings stand for the structures. Activity calls are given as the source filed them.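 The calls were made as follows, unless noted: active = fluorescence slope higher than the sample average by over 3 SD (cut at about -0.22 in these data, passing the limit was not always enough); inactive = the rest.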

Alpha-2C adrenergic receptor (Homo sapiens), sequence (P18825 whole entry, looked up): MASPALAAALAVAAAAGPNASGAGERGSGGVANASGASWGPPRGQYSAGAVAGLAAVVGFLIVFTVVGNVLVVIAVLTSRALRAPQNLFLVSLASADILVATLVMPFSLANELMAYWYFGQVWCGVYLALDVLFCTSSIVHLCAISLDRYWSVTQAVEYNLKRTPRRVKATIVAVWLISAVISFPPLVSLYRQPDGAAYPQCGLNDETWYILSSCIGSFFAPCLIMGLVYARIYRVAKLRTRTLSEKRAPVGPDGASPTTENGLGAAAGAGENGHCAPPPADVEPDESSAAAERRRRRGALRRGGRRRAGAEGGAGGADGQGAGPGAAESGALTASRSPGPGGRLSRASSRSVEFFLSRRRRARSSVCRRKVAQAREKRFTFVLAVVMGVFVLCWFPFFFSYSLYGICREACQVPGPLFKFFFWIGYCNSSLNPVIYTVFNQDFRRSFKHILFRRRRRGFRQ
Dual specificity protein phosphatase 6 (Homo sapiens), sequence (Q16828 whole entry, looked up): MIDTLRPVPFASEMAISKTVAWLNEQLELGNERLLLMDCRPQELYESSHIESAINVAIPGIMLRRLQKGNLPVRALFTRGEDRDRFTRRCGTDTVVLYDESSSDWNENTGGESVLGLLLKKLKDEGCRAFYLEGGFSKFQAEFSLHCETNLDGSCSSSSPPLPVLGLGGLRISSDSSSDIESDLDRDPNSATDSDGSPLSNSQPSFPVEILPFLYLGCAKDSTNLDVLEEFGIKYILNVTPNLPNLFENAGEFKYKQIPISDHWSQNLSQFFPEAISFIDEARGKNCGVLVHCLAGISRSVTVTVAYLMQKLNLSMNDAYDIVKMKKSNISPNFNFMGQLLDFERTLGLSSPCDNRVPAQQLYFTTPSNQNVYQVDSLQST
Voltage-gated potassium channel subunit beta-2 (Rattus norvegicus), sequence (P62483 whole entry, looked up): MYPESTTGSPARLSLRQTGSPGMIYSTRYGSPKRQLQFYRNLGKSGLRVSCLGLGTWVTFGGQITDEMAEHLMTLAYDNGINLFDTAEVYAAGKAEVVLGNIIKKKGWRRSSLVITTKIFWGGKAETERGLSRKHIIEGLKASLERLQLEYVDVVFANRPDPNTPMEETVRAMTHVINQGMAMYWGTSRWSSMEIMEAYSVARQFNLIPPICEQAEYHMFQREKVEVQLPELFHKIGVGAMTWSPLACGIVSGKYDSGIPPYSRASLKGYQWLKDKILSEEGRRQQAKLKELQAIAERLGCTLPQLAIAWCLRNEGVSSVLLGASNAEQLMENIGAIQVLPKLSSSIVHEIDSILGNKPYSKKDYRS

Turning to `Oc1ccccc1CNn1cnnc1`, the cell count in assay [1] is 563. The inhibition (in general, the drop in the measured response relative to a control, in per cent) is -0.7% (inactive) in assay [1], -6.7% (inactive) in [2], -3.5% (inactive) in [4] and 18.3% (inactive) in assay [9]. Besides, the nuclei count in assay [2] is 168%. The z-score in assay [3] (setting [10]) is -0.0903; in [3] (setting [11]), -0.194; in [3] (setting [12]), 0.333. In addition, the fluorescence slope in [5] is -0.324 (inactive). For the same molecule, the NADPH fluorescence slope in [6] was 1.4e-05 (inactive). In addition, in [7], the slope is 0.00654 (inactive). In addition, the outcome in assay [8] was inactive.

Turning to `COc1ccc(-c2cc3nc4n(c(=O)c3s2)CCOC4)cc1`, the cell count in [1] was found to be 561. Also, the inhibition in assay [1] is -7.1% (inactive); in [2] it was 30.7% (inactive); in [4], -5.26% (inactive); in [9], 7.02% (inactive). The nuclei count in assay [2] was 157%. In addition, the z-score in assay [3] (setting [10]) is -0.862; in assay [3] (setting [11]) it was -0.643; in assay [3] (setting [12]) it was -0.319. Moreover, the fluorescence slope in [5] is -0.185 (inactive). Further, the NADPH fluorescence slope in assay [6] was -1.6e-05 (inactive). Further, the slope in [7] was 0.0053 (inactive). In assay [8], the call was inactive.

Consider `CC1CCN(c2oc(-c3ccccc3Cl)nc2C#N)CC1`, for which the cell count in assay [1] was determined as 601. The inhibition was -11.3% (inactive) in assay [1], 36.1% (inactive) in [2], -0.674% (inactive) in [4] and 4.67% (inactive) in [9]. The nuclei count in assay [2] amounted to 153%. For the same molecule, the z-score is -0.563 in assay [3] (setting [10]), 0.859 in [3] (setting [11]) and 0.215 in [3] (setting [12]). In assay [5], the fluorescence slope is -0.397 (inactive). The NADPH fluorescence slope in assay [6] is -0.000144 (inactive). Besides, the slope in assay [7] was 0.00562 (inactive). Also, the result in assay [8] was inactive.

As to `O=C(C1=C(O)C(=O)N(CCN2CCOCC2)C1c1cccnc1)c1cc2ccccc2o1` (stereo unspecified), in assay [1], the cell count came to 451. In addition, the inhibition in [1] is 4.1% (inactive); in assay [2] it was -45.7% (inactive); in [4], 15% (inactive); in assay [9], -5.22% (inactive). In assay [2], the nuclei count came to 168%. For the same molecule, the z-score in [3] (setting [10]) was -0.44; in assay [3] (setting [11]) it was 2.22; in assay [3] (setting [12]), 0.434. Also, in [5], the fluorescence slope is -0.41 (inactive). The NADPH fluorescence slope in assay [6] is -6.5e-05 (inactive). In [7], the slope was 0.00612 (inactive). Further, the outcome in [8] was inactive.

In the case of `CN=C1c2cc3c(Br)c(OC)ccc3n2CCN1C`, the cell count in [1] worked out at 550. The inhibition is -16.9% (inactive) in [1], -28.8% (inactive) in assay [2], 8.31% (inactive) in [4] and -2.97% (inactive) in [9]. This molecule also displayed a nuclei count in [2] of 142%. The figures for the z-score in [3] (setting [10]), in assay [3] (setting [11]) and in assay [3] (setting [12]) were 0.29, -0.368 and 0.361, respectively. The fluorescence slope in assay [5] was -0.493 (inactive). Further, the NADPH fluorescence slope in [6] is -5.7e-05 (inactive). Besides, the slope in [7] is 0.00409 (inactive). Further, in assay [8], the outcome is “inactive; toxic”.

Take `O=c1oc2c3c4c(cc2c(C(F)(F)F)c1CCN1CCOCC1)CCCN4CCC3`: the cell count in [1] stood at 507. For the same molecule, the inhibition in [1] is -1% (inactive); in [2], -59.8% (inactive); in assay [4], -4.78% (inactive); in [9], -7.21% (inactive). In [2], this molecule returned a nuclei count of 160%. For the same molecule, the z-score was -0.81 in [3] (setting [10]), 0.512 in assay [3] (setting [11]) and -1.2 in assay [3] (setting [12]). In addition, in [5], the fluorescence slope was -0.315 (inactive). In addition, in assay [6], the NADPH fluorescence slope is -4.5e-05 (inactive). In addition, in assay [7], the slope was 0.0309 (active). The result in assay [8] was inactive.

For `O=C1[C@@H]2[C@H](C(=O)N1n1cnnc1)[C@H]1C=C[C@@H]2C1`, the cell count in assay [1] was found to be 618. Also, the inhibition was -4.3% (inactive) in assay [1], -49.4% (inactive) in assay [2], 4.25% (inactive) in assay [4] and 13.5% (inactive) in assay [9]. In assay [2], this molecule had a nuclei count of 143%. Also, the z-score is -1.23 in assay [3] (setting [10]), -0.0869 in [3] (setting [11]) and -0.601 in assay [3] (setting [12]). The fluorescence slope in [5] is -0.529 (inactive). Also, in assay [6], the NADPH fluorescence slope was -6.9e-05 (inactive). For the same molecule, the slope in assay [7] was 0.00514 (inactive). Further, in [8], the outcome was inactive.
